Results from ChEMBL document CHEMBL1138558, “Synthesis of some new 1,2,4-triazoles, their Mannich and Schiff bases and evaluation of their antimicrobial activities” (2009).

Experiments:
Assay type in all cases: functional
Candida albicans = test: Antimicrobial activity against Candida albicans ATCC 60193 at 5 ug after 18 hrs by agar-well diffusion method; settings: ATCC 60193, 18 h, read-out: IZ
Outline: (§1)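 Yeast suspended in Mueller Hinton broth and diluted to about 10⁶ cfu/mL, then flood-inoculated onto Sabouraud Dextrose Agar and dried. 5-mm wells cut with a sterile cork-borer and filled with test substance. Plates incubated 18 h at 35 °C. Read-out is the zone of inhibition.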

Candida tropicalis = test: Antimicrobial activity against Candida tropicalis ATCC 13803 at 5 ug after 18 hrs by agar-well diffusion method; settings: ATCC 13803, 18 h, read-out: IZ; outline: as §1
Escherichia coli = test: Antimicrobial activity against Escherichia coli ATCC 25922 at 10 ug after 18 hrs by agar-well diffusion method; settings: ATCC 25922, 18 h, read-out: IZ
Outline: (§2)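 Bacteria suspended in Mueller Hinton broth at about 10⁶ cfu/mL, flood-inoculated onto Mueller Hinton agar and dried. Test substance placed into 5-mm wells bored with a sterile cork-borer. Incubation 18 h at 35 °C, then the inhibition zone around each well measured.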

[1] = tested on: Yersinia pseudotuberculosis; test: Antimicrobial activity against Yersinia pseudotuberculosis ATCC 911 at 10 ug after 18 hrs by agar-well diffusion method; settings: ATCC 911, 18 h, read-out: IZ; outline: as §2
Bacillus cereus = test: Antimicrobial activity against Bacillus cereus 702 Roma at 10 ug after 18 hrs by agar-well diffusion method; settings: read-out: IZ
Pseudomonas aeruginosa = test: Antimicrobial activity against Pseudomonas aeruginosa ATCC 27853 at 10 ug after 18 hrs by agar-well diffusion method; settings: ATCC 27853, 18 h, read-out: IZ
Staphylococcus aureus = test: Antimicrobial activity against Staphylococcus aureus ATCC 25923 at 10 ug after 18 hrs by agar-well diffusion method; settings: ATCC 25923, 18 h, read-out: IZ
Enterococcus faecalis = test: Antimicrobial activity against Enterococcus faecalis ATCC 29212 at 10 ug after 18 hrs by agar-well diffusion method; settings: ATCC 29212, 18 h, read-out: IZ

**Q.** For OC(Cn1cncn1)(Cn1cncn1)c1ccc(F)cc1F [FLUCONAZOLE], which zone of inhibition at 5 µg/disc (Candida albicans) is on record?
**A.** 25 mm

**Q.** And the zone of inhibition at 5 µg/disc (Candida tropicalis)?
**A.** 25 mm

**Q.** How did the zone of inhibition at 10 µg/disc (Escherichia coli) turn out when CC1(C)S[C@@H]2[C@H](NC(=O)[C@H](N)c3ccccc3)C(=O)N2[C@H]1C(=O)O [AMPICILLIN] was run?
**A.** 10 mm

**Q.** What about the zone of inhibition at 10 µg/disc [1] of the same compound?
**A.** 18 mm

**Q.** What about the zone of inhibition at 10 µg/disc (Bacillus cereus) of the same compound?
**A.** 15 mm

**Q.** And the zone of inhibition at 10 µg/disc (Pseudomonas aeruginosa)?
**A.** 18 mm

**Q.** And the zone of inhibition at 10 µg/disc (Staphylococcus aureus)?
**A.** 35 mm

**Q.** And the zone of inhibition at 10 µg/disc (Enterococcus faecalis)?
**A.** 10 mm
